Activity calls are given as the source filed them. No cut-off for these calls is given here.
Columns and labels:
[1] = test system: HL-60; assay: Antiproliferative activity against human HL60 cells measured after 72 hrs by Celltiter-Glo assay; format: functional, cell-based; details: HL-60, 72 h
[2] = test system: K562; assay: Antiproliferative activity against human K562 cells measured after 72 hrs by Celltiter-Glo assay; format: functional, cell-based; details: K562, 72 h
[3] = test system: PBMC; assay: Cytotoxicity against human PBMC cells measured after 72 hrs by Celltiter-Glo assay; format: ADME, cell-based
[4] = test system: MV4-11; assay: Antiproliferative activity against human MV4-11 cells measured after 72 hrs by Celltiter-Glo assay; format: functional, cell-based; details: MV4-11, 72 h
[5] = test system: MV4-11; assay: Cell cycle arrest in human MV4-11 cells assessed as accumulation at S phase at 0.3 uM after 24 hrs by propidium iodide/RNase A staining based FACScalibur flow cytometry analysis (reference value: 29.92 %); format: functional
[6] = test system: MV4-11; assay: Induction of apoptosis in human MV4-11 cells assessed as decrease in phosphorylated-FLT3 expression after 24 hrs by Western blot analysis; format: functional, cell-based
Outline: (§1)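 MV4-11 cells (RPMI-1640, 10% FBS, 37 °C, 5% CO2) exposed 24 h to 0.15, 0.3 or 0.6 μM. Lysed in RIPA buffer, protein measured by BCA, 40 μg run on SDS-PAGE and blotted to nitrocellulose. Primary antibodies overnight at 4 °C, HRP anti-rabbit IgG secondary 1 h at rt. Bands detected by ECL.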

[7] = test system: MV4-11; assay: Cell cycle arrest in human MV4-11 cells assessed as accumulation at S phase at 0.6 uM after 24 hrs by propidium iodide/RNase A staining based FACScalibur flow cytometry analysis (reference value: 29.92 %); format: functional
[8] = test system: MV4-11; assay: Cell cycel arrest in human MV4-11 cells assessed as decrease in CDK2 expression at 0.15 to 0.6 uM after 24 hrs by Western blot analysis; format: functional, cell-based; outline: as §1
[9] = test system: MV4-11; assay: Cell cycle arrest in human MV4-11 cells assessed as accumulation at S phase at 0.15 uM after 24 hrs by propidium iodide/RNase A staining based FACScalibur flow cytometry analysis (reference value: 29.92 %); format: functional
[10] = test system: MV4-11; assay: Cell cycle arrest in human MV4-11 cells assessed as accumulation at G2/M phase at 0.15 uM after 24 hrs by propidium iodide/RNase A staining based FACScalibur flow cytometry analysis (reference value: 10.58 %); format: functional
[11] = test system: MV4-11; assay: Cell cycle arrest in human MV4-11 cells assessed as accumulation at G2/M phase at 0.3 uM after 24 hrs by propidium iodide/RNase A staining based FACScalibur flow cytometry analysis (reference value: 10.58 %); format: functional
[12] = test system: MV4-11; assay: Cell cycle arrest in human MV4-11 cells assessed as accumulation at G0/G1 phase at 0.15 uM after 24 hrs by propidium iodide/RNase A staining based FACScalibur flow cytometry analysis (reference value: 50.04 %); format: functional
[13] = test system: MV4-11; assay: Induction of apoptosis in human MV4-11 cells assessed as decrease in c-kit expression after 24 hrs by Western blot analysis; format: functional, cell-based; outline: as §1
[14] = test system: MV4-11; assay: Cell cycle arrest in human MV4-11 cells assessed as accumulation at G0/G1 phase at 0.6 uM after 24 hrs by propidium iodide/RNase A staining based FACScalibur flow cytometry analysis (reference value: 50.04 %); format: functional
[15] = test system: MV4-11; assay: Induction of apoptotic cell death in human MV4-11 cells at 0.3 uM after 24 hrs by DAPI-based TUNEL assay; format: functional
Outline: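 MV4-11 cells held at 0.3 μM for 24 h, then processed with a one-step TUNEL kit. DNA counterstained with DAPI. Green apoptotic cells seen by fluorescence microscopy, excitation 450−500 nm, emission 515−565 nm.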

[16] = test system: MV4-11; assay: Cell cycle arrest in human MV4-11 cells assessed as accumulation at G0/G1 phase at 0.3 uM after 24 hrs by propidium iodide/RNase A staining based FACScalibur flow cytometry analysis (reference value: 50.04 %); format: functional
[17] = test system: MV4-11; assay: Induction of apoptosis in human MV4-11 cells assessed as decrease in FLT3 expression after 24 hrs by Western blot analysis; format: functional, cell-based; outline: as §1
[18] = test system: MV4-11; assay: Cell cycle arrest in human MV4-11 cells assessed as accumulation at G2/M phase at 0.6 uM after 24 hrs by propidium iodide/RNase A staining based FACScalibur flow cytometry analysis (reference value: 10.58 %); format: functional

Row | SMILES | IC50 [1] | IC50 [2] | IC50 [3] | IC50 [4] | other results
1 | CO[C@@H]1[C@H](N(C)c2ncc(-c3c[nH]c4ccc(Cl)cc34)s2)C[C@H]2O[C@]1(C)n1c3ccccc3c3c4c(c5c6cc(Cl)ccc6n2c5c31)C(=O)NC4 | > 10 µM | > 10 µM | > 10 µM | 0.59 µM | 
2 | CO[C@@H]1[C@H](N(C)c2ncc(-c3c[nH]c4ccccc34)s2)C[C@H]2O[C@]1(C)n1c3ccccc3c3c4c(c5c6cc(Cl)ccc6n2c5c31)C(=O)NC4 | > 10 µM | > 10 µM | > 10 µM | 0.56 µM | 
3 | CO[C@@H]1[C@H](N(C)c2ncc(-c3c[nH]c4ccccc34)s2)C[C@H]2O[C@]1(C)n1c3ccccc3c3c4c(c5c6cc(Br)ccc6n2c5c31)C(=O)NC4 | > 10 µM | > 10 µM | > 10 µM | 0.36 µM | 
4 | CO[C@@H]1[C@H](N(C)c2ncc(-c3c[nH]c4ccc(Br)cc34)s2)C[C@H]2O[C@]1(C)n1c3ccccc3c3c4c(c5c6cc(Cl)ccc6n2c5c31)C(=O)NC4 | > 10 µM | > 10 µM | > 10 µM | 0.43 µM | 
5 | CO[C@@H]1[C@H](N(C)c2ncc(-c3c[nH]c4ccc(F)cc34)s2)C[C@H]2O[C@]1(C)n1c3ccccc3c3c4c(c5c6ccccc6n2c5c31)C(=O)NC4 | > 10 µM | > 10 µM | > 10 µM | 0.51 µM | 
6 | CO[C@@H]1[C@H](N(C)c2ncc(-c3c[nH]c4ccccc34)s2)C[C@H]2O[C@]1(C)n1c3ccccc3c3c4c(c5c6ccccc6n2c5c31)C(=O)NC4 | > 10 µM | > 10 µM | > 10 µM | 0.4 µM | 
7 | COc1ccc2[nH]cc(-c3cnc(N(C)[C@@H]4C[C@H]5O[C@@](C)([C@@H]4OC)n4c6ccccc6c6c7c(c8c9ccccc9n5c8c64)C(=O)NC7)s3)c2c1 | > 10 µM | > 10 µM | > 10 µM | 0.36 µM | 
8 | CO[C@@H]1[C@H](N(C)c2ncc(-c3c[nH]c4ccc(F)cc34)s2)C[C@H]2O[C@]1(C)n1c3ccccc3c3c4c(c5c6cc(Br)ccc6n2c5c31)C(=O)NC4 | > 10 µM | > 10 µM | > 10 µM | 0.96 µM | 
9 | CO[C@@H]1[C@H](N(C)c2ncc(-c3c[nH]c4ccc(Br)cc34)s2)C[C@H]2O[C@]1(C)n1c3ccccc3c3c4c(c5c6ccccc6n2c5c31)C(=O)NC4 | > 10 µM | > 10 µM | > 10 µM | 0.41 µM | 
10 | CO[C@@H]1[C@H](N(C)c2ncc(-c3c[nH]c4ccc(Cl)cc34)s2)C[C@H]2O[C@]1(C)n1c3ccccc3c3c4c(c5c6cc(Br)ccc6n2c5c31)C(=O)NC4 | > 10 µM | > 10 µM | > 10 µM | 0.7 µM | 
11 | COc1ccc2[nH]cc(-c3cnc(N(C)[C@@H]4C[C@H]5O[C@@](C)([C@@H]4OC)n4c6ccccc6c6c7c(c8c9cc(Br)ccc9n5c8c64)C(=O)NC7)s3)c2c1 | > 10 µM | > 10 µM | > 10 µM | 0.51 µM | 
12 | CO[C@@H]1[C@H](N(C)c2ncc(-c3c[nH]c4ccc(Br)cc34)s2)C[C@H]2O[C@]1(C)n1c3ccccc3c3c4c(c5c6cc(Br)ccc6n2c5c31)C(=O)NC4 | > 10 µM | > 10 µM | > 10 µM | 0.39 µM | 
13 | COc1ccc2[nH]cc(-c3cnc(N(C)[C@@H]4C[C@H]5O[C@@](C)([C@@H]4OC)n4c6ccccc6c6c7c(c8c9cc(Cl)ccc9n5c8c64)C(=O)NC7)s3)c2c1 | > 10 µM | > 10 µM | > 10 µM | 0.44 µM | 
14 | CO[C@@H]1[C@H](N(C)c2ncc(-c3c[nH]c4ccc(F)cc34)s2)C[C@H]2O[C@]1(C)n1c3ccccc3c3c4c(c5c6cc(Cl)ccc6n2c5c31)C(=O)NC4 | > 10 µM | > 10 µM | > 10 µM | 0.32 µM | Activity [5]: 9.23%; Activity [6]: Dose-dependent effect; Activity [7]: 10.18%; Activity [8]: Active; Activity [9]: 20.19%; Activity [10]: 10.04%; Activity [11]: 6.6%; Activity [12]: 60.59%; Activity [13]: Dose-dependent effect; Activity [14]: 87.75%; Activity [15]: Active; Activity [16]: 72.68%; Activity [17]: Dose-dependent effect; Activity [18]: 0.45%
15 | CO[C@@H]1[C@H](N(C)c2ncc(-c3c[nH]c4ccc(Cl)cc34)s2)C[C@H]2O[C@]1(C)n1c3ccccc3c3c4c(c5c6ccccc6n2c5c31)C(=O)NC4 | > 10 µM | > 10 µM | > 10 µM | 0.42 µM | 

Reference: ChEMBL document CHEMBL4373701, “Semisynthetic Derivatives of Fradcarbazole A and Their Cytotoxicity against Acute Myeloid Leukemia Cell Lines” (J Nat Prod, 2019)
